SMILES strings stand for the structures. Values after ≈ are worked out from the molar mass of the structure shown.

For data set [1], the system named is M. tuberculosis. Particulars: previous study; cited from earlier work.
The nature of the next data set: Interconversion. Type of data set: physicochemical. The note with it: for Relative stability among diastereomers/epimers: hemiaminal equilibrium.
Data set [2] addresses Mycobacterial ClpC1-NTD (caseinolytic protein C1 N-terminal domain) (Mycobacterium tuberculosis, UniProt P9WPC9). The data set is described as follows: Binding affinity to ClpC1-NTD by surface plasmon resonance. Particulars: SPR, KD = kd/ka, 1:1 Langmuir model. Put shortly: (§1)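 Association (ka) and dissociation (kd) rate constants came from a global fit of double-referenced SPR data to a 1:1 Langmuir model, and KD was calculated as kd/ka. The same procedure was used for the mycobacterial ClpC1 N-terminal domain and for the full-length protein.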
In general terms: SPR reads the build-up and loss of mass on a sensor chip optically.

The target in data set [3] is Mycobacterial ClpC1 FL (full-length protein) (Mycobacterium tuberculosis, UniProt P9WPC9). In words: Binding affinity to full-length ClpC1 by surface plasmon resonance. The note with it: SPR, KD = kd/ka, 1:1 Langmuir model. Put shortly:
as §1

The subject of data set [4] is M. tuberculosis. The data set is described as follows: MIC against M. tuberculosis, microplate Alamar Blue assay. Type of data set: cell-based. Particulars: Mycobacterium tuberculosis, read-out: MIC value (anti-Mtb).

Mycobacterial ClpC1 FL (full-length protein), sequence (P9WPC9 whole entry): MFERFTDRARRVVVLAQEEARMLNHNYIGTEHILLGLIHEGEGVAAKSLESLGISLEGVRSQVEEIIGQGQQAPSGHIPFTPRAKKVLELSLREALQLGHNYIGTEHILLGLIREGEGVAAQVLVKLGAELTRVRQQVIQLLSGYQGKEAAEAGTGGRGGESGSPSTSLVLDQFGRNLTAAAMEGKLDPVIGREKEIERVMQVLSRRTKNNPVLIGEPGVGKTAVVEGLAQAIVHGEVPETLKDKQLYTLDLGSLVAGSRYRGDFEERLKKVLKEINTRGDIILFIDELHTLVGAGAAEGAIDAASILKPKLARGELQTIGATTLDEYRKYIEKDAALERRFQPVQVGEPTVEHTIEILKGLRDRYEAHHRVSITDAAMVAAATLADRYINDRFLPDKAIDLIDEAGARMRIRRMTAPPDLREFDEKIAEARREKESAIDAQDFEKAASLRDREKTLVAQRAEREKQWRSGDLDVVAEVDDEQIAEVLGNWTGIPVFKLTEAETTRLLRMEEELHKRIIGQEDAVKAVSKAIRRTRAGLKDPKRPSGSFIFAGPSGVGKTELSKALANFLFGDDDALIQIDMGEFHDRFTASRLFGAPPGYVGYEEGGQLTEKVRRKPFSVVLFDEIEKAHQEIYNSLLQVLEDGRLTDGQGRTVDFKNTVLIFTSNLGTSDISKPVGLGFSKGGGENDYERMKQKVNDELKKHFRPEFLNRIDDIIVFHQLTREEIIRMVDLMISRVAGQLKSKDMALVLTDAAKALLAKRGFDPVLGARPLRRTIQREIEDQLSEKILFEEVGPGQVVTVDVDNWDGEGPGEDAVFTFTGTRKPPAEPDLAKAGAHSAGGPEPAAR
Mycobacterial ClpC1-NTD (caseinolytic protein C1 N-terminal domain), sequence (P9WPC9 2-144): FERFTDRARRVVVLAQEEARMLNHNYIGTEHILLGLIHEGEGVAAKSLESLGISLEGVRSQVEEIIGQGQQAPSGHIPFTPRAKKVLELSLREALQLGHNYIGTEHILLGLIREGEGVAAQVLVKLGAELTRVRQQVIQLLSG

On to `C/C=C/C[C@@H]1NC(=O)[C@H](CC(C)C)N2C(=O)[C@H](C[C@H](C)[C@H]2O)N(C)C(=O)[C@H](C)NC(=O)[C@H](Cc2ccc(O)c([N+](=O)[O-])c2)NC(=O)[C@H](CC(C)C)N(C)C(=O)[C@H](Cc2cn(C(C)(C)[C@H]3CO3)c3ccccc23)NC1=O` [rufomycin 4], for which the “MIC value (anti-Mtb)” value in the data set on M. tuberculosis [1] is reported as ~ 0.020 μM.
As to `C/C=C/C[C@@H]1NC(=O)[C@H](CC(C)C)N2C(=O)[C@H](C[C@@H](C)[C@H]2O)N(C)C(=O)[C@H](C)NC(=O)[C@H](Cc2ccc(O)c([N+](=O)[O-])c2)NC(=O)[C@H](CC(C)C)N(C)C(=O)[C@H](Cc2cn(C(C)(C)[C@H]3CO3)c3ccccc23)NC1=O` [rufomycin 6], the “Relative stability among diastereomers/epimers” value in “Interconversion” is listed as “more stable epimer”. In addition, the “Conversion to rufomycin 7” value in “Interconversion” (slow conversion under aqueous conditions) is ~ 5%.
`C/C=C/C[C@@H]1NC(=O)[C@H](CC(C)C)N2C(=O)[C@H](C[C@@H](C)[C@@H]2O)N(C)C(=O)[C@H](C)NC(=O)[C@H](Cc2ccc(O)c([N+](=O)[O-])c2)NC(=O)[C@H](CC(C)C)N(C)C(=O)[C@H](Cc2cn(C(C)(C)[C@H]3CO3)c3ccccc23)NC1=O` [rufomycin 7]: the “Relative stability among diastereomers/epimers” value in “Interconversion” was “most unstable diastereomer”. The “Epimerization to rufomycin 6” value in the data set “Interconversion” (quickly, during concentration) is ~ 50%.
Usually Kd stands for the free concentration of one partner at which half of the binding sites on the other are occupied at equilibrium, for simple one-to-one binding. Turning to `CC=CCC1NC(=O)C(CC(C)C)N2C(=O)C(CC(C)C2OCCCC)N(C)C(=O)C(C)NC(=O)C(Cc2ccc(O)c([N+](=O)[O-])c2)NC(=O)C(CC(C)C)N(C)C(=O)C(Cc2cn(C(C)(C)C(O)CCl)c3ccccc23)NC1=O` (stereo not drawn) [rufomycinSS 1], the Kd in data set [2] was determined as 602 nM; in data set [3] it was 724 nM.
Taken in the same sequence, the figures for `CC=CCC1NC(=O)C(CC(C)C)N2C(=O)C(CC(C)C2OCCCC)N(C)C(=O)C(C)NC(=O)C(Cc2ccc(O)c([N+](=O)[O-])c2)NC(=O)C(CC(C)C)N(C)C(=O)C(Cc2cn(C(C)(C)C(O)CCl)c3ccccc23)NC1=O` (stereo not drawn) [rufomycinSS 2] were 27 nM and 29 nM.
As usually defined, the MIC is the least concentration at which growth counts as inhibited. For the compound `C/C=C/C[C@@H]1NC(=O)[C@H](CC(C)C)N2C(=O)[C@H](C[C@@H](C)[C@H]2OCCCC)N(C)C(=O)[C@H](C)NC(=O)[C@H](Cc2ccc(O)c([N+](=O)[O-])c2)NC(=O)[C@H](CC(C)C)N(C)C(=O)[C@H](Cc2cn(C(C)(C)C(O)CCl)c3ccccc23)NC1=O` (stereo partly drawn) [rufomycinSS 3], the minimum inhibitory concentration (MIC) in the data set on M. tuberculosis [4] came to 4.3 µM (≈ 4.88 µg/mL). Further, the Kd in data set [2] is 211 nM; in data set [3], 171 nM.

Values taken from paper PMC8865217 (Journal of natural products, 2021).
